ChEMBL document CHEMBL1268910, “Assessment of structurally diverse philanthotoxin analogues for inhibitory activity on ionotropic glutamate receptor subtypes: discovery of nanomolar, nonselective, and use-dependent antagonists” (J Med Chem, 2010)
The source made the active and inactive calls. The rule behind the calls is not given here.

How the values were obtained:
[1] = biological target: T1, Glutamate NMDA receptor; GRIN1/GRIN2A (Homo sapiens, UniProt Q05586+Q12879); assay: Antagonist activity at NR1-1a/NR2A receptor expressed in Xenopus laevis oocytes assessed as inhibition of glutamate/glycine-induced current at 0.1 uM at -60mV holding potential by two-electrode voltage-clamp electrophysiology; format: functional, cell-based; settings: Oocyte
Outline: (§1)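 Single-concentration screen at 0.1 and 10 μM by two-electrode voltage clamp (-60 mV) in Xenopus oocytes. Toxin was co-applied with 100 μM glutamate (GluA1i) or with 100 μM glutamate plus 100 μM glycine (GluN1/2A). Percent inhibition was taken from the decrease in agonist-evoked current.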

[2] = biological target: T1, Glutamate NMDA receptor; GRIN1/GRIN2A; assay: Antagonist activity at NR1-1a/NR2A receptor expressed in Xenopus laevis oocytes assessed as inhibition of glutamate/glycine-induced current at -80mV holding potential by two-electrode voltage-clamp electrophysiology; format: functional, cell-based; settings: Oocyte
Outline: (§2)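 Holding-potential dependence was measured in oocytes expressing GluA1i or GluN1/2A at -40, -60 and -80 mV by two-electrode voltage clamp. One fixed toxin concentration, chosen from the -60 mV concentration-response data, was co-applied with 100 μM glutamate (GluA1i) or with glutamate plus glycine at 100 μM each (GluN1/2A). The read-out was the reduction in receptor current.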

[3] = biological target: T1, Glutamate NMDA receptor; GRIN1/GRIN2A; assay: Antagonist activity at NR1-1a/NR2A receptor expressed in Xenopus laevis oocytes assessed as inhibition of glutamate/glycine-induced current at -40mV holding potential by two-electrode voltage-clamp electrophysiology; format: functional, cell-based; settings: Oocyte; outline: as §2
[4] = biological target: T1, Glutamate NMDA receptor; GRIN1/GRIN2A; assay: Antagonist activity at NR1-1a/NR2A receptor expressed in Xenopus laevis oocytes assessed as inhibition of glutamate/glycine-induced current at 10 uM at -60mV holding potential by two-electrode voltage-clamp electrophysiology; format: functional, cell-based; settings: Oocyte; outline: as §1
[5] = biological target: T1, Glutamate NMDA receptor; GRIN1/GRIN2A; assay: Antagonist activity at NR1-1a/NR2A receptor expressed in Xenopus laevis oocytes assessed as inhibition of glutamate/glycine-induced current at -60mV holding potential by two-electrode voltage-clamp electrophysiology; format: functional, cell-based, Oocyte
Outline: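 Two-electrode voltage clamp at -60 mV holding potential on Xenopus oocytes expressing homomeric GluA1i or heteromeric GluN1/2A. Antagonist was co-applied with agonist: 100 μM glutamate for GluA1i, and 100 μM glutamate plus 100 μM glycine for GluN1/2A. IC50 came from concentration-inhibition curves of normalized currents (n = 3). The error term is given as the % difference between the IC50 and antilog(logIC50 + SEM).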

[6] = system: Glutamate receptor ionotropic, AMPA 1 (GluA1i); assay: Antagonist activity at GluR1 expressed in Xenopus laevis oocytes assessed as inhibition of glutamate-induced current at -80mV holding potential by two-electrode voltage-clamp electrophysiology; settings: Oocyte
[7] = system: Glutamate receptor ionotropic, AMPA 1 (GluA1i); assay: Antagonist activity at GluR1 expressed in Xenopus laevis oocytes assessed as inhibition of glutamate-induced current at -40mV holding potential by two-electrode voltage-clamp electrophysiology; settings: Oocyte
[8] = Selectivity ratio of IC50 for NR1-1a/NR2A receptor to IC50 for GluR1
[9] = system: Glutamate receptor ionotropic, AMPA 1 (GluA1i); assay: Antagonist activity at GluR1 expressed in Xenopus laevis oocytes assessed as inhibition of glutamate-induced current at 0.1 uM at -60mV holding potential by two-electrode voltage-clamp electrophysiology; settings: Oocyte

SMILES	inhibition [1]	inhibition [2]	inhibition [3]	inhibition [4]	IC50 [5]	inhibition [6]	inhibition [7]	Ratio IC50 [8]	inhibition [9]
CCCC(=O)N[C@@H](Cc1ccc(O)cc1)C(=O)NCCCNCCCCNCCCN [PHILANTHOTOXIN 343]	9%	Active	Active	61%	2740 nM				
NCCCNCCCCNCCCNC(=O)[C@H](CC1CCCCC1)NC(=O)Cc1cccc2ccccc12	63%	Active	Active	92%	47 nM	Active	Active	1	35%
NCCCNCCCCNCCCNC(=O)[C@H](CC1CCCCC1)NC(=O)c1ccc(-c2ccccc2)cc1		Active	Active		1450 nM	Active	Active	17	35%
NCCCNCCCCNCCCNC(=O)[C@H](CC1CCCCC1)NC(=O)CC12CC3CC(CC(C3)C1)C2		Active	Active		794 nM	Active	Active	8	35%
CCCC(=O)N[C@@H](CC1CCCCC1)C(=O)NCCCNCCCCNCCCN		Active	Active		4380 nM	Active	Active	137	35%
NCCCNCCCCNCCCNC(=O)[C@H](CNC(=O)Cc1ccccc1)NC(=O)C1CCCCC1					2810 nM				35%
NCCCNCCCCNCCCNC(=O)[C@H](CC1CCCCC1)NC(=O)C1CC1		Active	Active		2570 nM				
NCCCNCCCCNCCCNC(=O)[C@H](CC1CCCCC1)NC(=O)C1CCCCC1		Active	Active		656 nM	Active	Active	31	35%
NCCCNCCCCNCCCNC(=O)[C@H](CCCNC(=O)Cc1ccccc1)NC(=O)C1CCCCC1					1030 nM				35%
